Cav3 T inh = blocks human Cav3.2 T-type calcium channel; O95180; Cav3.2-expressing cells, Fluo-4 calcium fluorescence FDSS; stronger effect = lower value; B-score at 10 µM; 100,000 tested, 4% active;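 active = single-dose well whose peak fluorescence ratio is a statistical outlier from its plate by either plate-standardised score or position-corrected B-score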
HIV Rev-RRE inh = disrupts HIV-1 Rev binding to RRE RNA | P05866 | Rev peptide-RRE RNA binding, FRET | AID 704 | 97,000 tested, 0.79% active | inhibition, % at 8 µM;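 active = inhibition above the screen-wide mean plus 3 SD, cut at about 35% in these data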;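 also: 0% = median DMSO wells and 100% = median Neomycin B control wells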
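Probe or stimulus: fluorescein-Rev peptide as binding partner; assay system: Cy5-tagged RRE RNA duplex with fluorescein-tagged Rev peptide; timing: 5 min compound–RNA preincubation, then 15 min with peptide, 25 °C; medium: HEPES pH 7.5 buffer with KCl, MgCl2, NaCl and EDTA; signal: fluorescein-to-Cy5 FRET, 480 nm excitation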
FAK inh = blocks human focal adhesion kinase activity. Q05397. biochemical FAK kinase activity assay. inhibition, %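 (tested at 7 µM)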. 97,000 tested, 0.84% active. AID 727; in the data active = inhibition above about 19%;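 also: 0% = DMSO and 100% = reference compound high control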
EphB4 ephrin blk = blocks human EphB4 binding to ephrin-B2; EphB4 LBD / TNYL-RAW-Alexa532 peptide, fluorescence polarization; 97,000 tested, 0.15% active; AID 720; inhibition, % at 7 µM;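 active = inhibition above the screen-wide mean inhibition plus 3 SD, cut at about 15% in these data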;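 also: 0% = DMSO wells and 100% = excess unlabeled TNYL-RAW peptide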
Target sequence (P54760 whole entry, looked up, the tested form may be a part): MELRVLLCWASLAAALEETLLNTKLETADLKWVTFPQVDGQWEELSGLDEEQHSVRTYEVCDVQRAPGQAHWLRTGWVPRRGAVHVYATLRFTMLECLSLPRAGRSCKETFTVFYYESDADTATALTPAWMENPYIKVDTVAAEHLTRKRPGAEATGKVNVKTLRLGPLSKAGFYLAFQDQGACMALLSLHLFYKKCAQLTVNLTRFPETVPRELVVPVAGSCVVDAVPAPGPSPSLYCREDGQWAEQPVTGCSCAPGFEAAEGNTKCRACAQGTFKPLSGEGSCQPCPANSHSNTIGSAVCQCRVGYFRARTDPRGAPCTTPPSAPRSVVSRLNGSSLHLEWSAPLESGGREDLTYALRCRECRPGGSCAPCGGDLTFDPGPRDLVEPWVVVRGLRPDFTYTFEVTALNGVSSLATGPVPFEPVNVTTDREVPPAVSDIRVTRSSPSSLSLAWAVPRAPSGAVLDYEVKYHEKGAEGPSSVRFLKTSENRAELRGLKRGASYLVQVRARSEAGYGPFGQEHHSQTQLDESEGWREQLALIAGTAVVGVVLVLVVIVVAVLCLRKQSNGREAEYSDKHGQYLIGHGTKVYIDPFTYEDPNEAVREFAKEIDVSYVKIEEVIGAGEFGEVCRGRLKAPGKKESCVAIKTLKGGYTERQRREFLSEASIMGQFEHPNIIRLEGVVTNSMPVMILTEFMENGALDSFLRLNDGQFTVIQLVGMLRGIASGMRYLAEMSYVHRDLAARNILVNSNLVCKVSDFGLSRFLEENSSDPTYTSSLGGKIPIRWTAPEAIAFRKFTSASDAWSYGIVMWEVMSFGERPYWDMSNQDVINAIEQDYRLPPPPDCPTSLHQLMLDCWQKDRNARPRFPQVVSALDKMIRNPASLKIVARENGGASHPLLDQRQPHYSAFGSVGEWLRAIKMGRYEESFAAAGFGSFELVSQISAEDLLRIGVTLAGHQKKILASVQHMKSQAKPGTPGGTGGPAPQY
PLK1 inh = blocks human PLK1 kinase activity; inhibition, % at 10 µM; recombinant PLK1 kinase, TR-FRET peptide phosphorylation; AID 619; 97,000 tested, 0.53% active; P53350;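 active = inhibition of 50% or more in the single-concentration screen; inactive = inhibition below 50%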;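 also: 0% = DMSO max control and 100% = H-89 dihydrochloride min control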
Plk1 PBD FP = inhibitors of human Plk1 polo box domain binding; P53350; Plk1 PBD phosphopeptide binding, fluorescence polarization; inhibition, %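 (tested at about 20 µM)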; 97,000 tested, 0.13% active; AID 693; in the data active = inhibition above about 34%, passing the limit was not always enough
PLK1 inh conf = PLK1 (human) kinase inhibition, confirmed. shares compounds with PLK1 inh. recombinant PLK1 kinase, TR-FRET peptide phosphorylation. 210 tested, 20% active. inhibition, % at 10 µM;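 active = inhibition at or above 50% in each of two repeat confirmation tests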;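 also: 0% = DMSO max control and 100% = H-89 kinase-blocked min control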
TR-FRET interf = Plk1 assay compound interference counter-screen hit; shares compounds with PLK1 inh; inhibition (interference), % at 10 µM; 210 tested, under 10 active; AID 756; Plk1 TR-FRET assay interference, compound added post-reaction;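 active = both duplicate runs show 50% or greater inhibition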;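 also: 0% = DMSO max control and 100% = H-89 min control inhibited reaction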
* = called active by the depositor; . = not tested or not shown. Only some compounds are listed: those with a hit (about 5.3% of all), similar ones and a draw of the others.

SMILES | Cav3 T inh | HIV Rev-RRE inh | FAK inh | EphB4 ephrin blk | PLK1 inh | Plk1 PBD FP | PLK1 inh conf | TR-FRET interf
COc1ccc(C2c3c(oc4ccccc4c3=O)C(=O)N2CCCN2CCOCC2)cc1 (centres undefined) | -1.7 | 4 | 2 | -2 | -7 | 14 | . | .
O=C(CSc1nnc(C2COc3ccccc3O2)o1)N1CCOCC1 (centres undefined) | -0.15 | 3 | -1 | 0 | -6 | -25 | . | .
O=C(Cn1c(S(=O)(=O)Cc2ccccc2)nc2ccccc21)N1CCCCC1 | 0.089 | 1 | -4 | 9 | -9 | 2 | . | .
CCOC(=O)c1[nH]c(C)c(C(=O)NCCCOC(C)C)c1C | 1 | . | . | . | . | . | . | .
Cn1c(CSc2nc3ccccc3s2)nnc1SCC(=O)NCc1cccnc1 | 0.18 | 8 | -1 | 6 | -12 | 1 | . | .
CC(=O)Nc1ccc(C(=O)CSc2ncn(-c3ccccc3)n2)cc1 | 0.71 | 0 | 2 | -14 | 84* | -18 | -13 | -51
CCOC(=O)c1[nH]c(C)c(C(=O)NCCN2CCOCC2)c1C | 0.07 | 7 | -3 | 4 | 74* | -21 | -10 | -52
CC1Cn2c(nnc2-c2ccccc2O)S1 (centres undefined) | 0.16 | 8 | 0 | 4 | -20 | 27 | . | .
CCOC(=O)CNC(c1ccccc1)c1cc(Br)ccc1NC(=O)OCC (centres undefined) | -5.9* | 16 | 0 | -2 | 93* | 9 | -1 | -54
COc1ccccc1N1C(N)=NC(N)=NC1(C)C | . | 10 | 4 | 8 | 79* | 10 | 4 | -55
CN(C)c1ccc(CNC23CC4CC(CC(C4)C2)C3)cc1 | . | -7 | 1 | -3 | 2 | -16 | . | .
CCOc1ccc(-c2nc(CSCC(=O)N3CCN(C(=O)c4ccco4)CC3)c(C)o2)cc1 | 0.67 | 6 | -5 | 4 | 74* | -3 | -14 | -52
COc1ccc(S(=O)(=O)Cc2ccc(C(=O)N3CCN(c4cccc(C)c4)C(C)C3)o2)cc1 (centres undefined) | -2 | 8 | 2 | 2 | 73* | -6 | -3 | -51
COc1ccc(-c2nnn(CC(=O)NCCc3c[nH]c4ccccc34)n2)cc1OC | -1.8 | 1 | 6 | -1 | -13 | 2 | . | .
Cc1cc(C)c(NC(=O)c2ccc(S(=O)(=O)N3CCOCC3)cc2)c(C)c1 | 0.74 | 6 | -8 | -5 | 72* | -3 | -11 | -48
O=C1N[C@@H](Cc2cn(S(=O)(=O)c3ccc(F)cc3)c3ccccc23)C(=O)N[C@H]1Cc1ccccc1 | 0.015 | . | . | . | . | . | . | .
CC1CCN(CC(O)COc2cccc(F)c2)CC1 (centres undefined) | 0.52 | 7 | 2 | -5 | 74* | 7 | -2 | -55
COc1cc(/C=C(\C#N)c2[nH]nc(N)c2C#N)cc(OC)c1O | 0.62 | 22 | 4 | 4 | 78* | -18 | 66* | -48
O=C(Cc1ccccc1)Nc1cc(C(=O)c2ccccc2)ccc1N1CCOCC1 | -1.8 | 14 | 2 | 2 | 1 | -4 | . | .
Cc1nn2c(=O)cc(CSc3nc4ccccc4[nH]3)nc2s1 | 1.2 | 1 | -1 | -8 | 74* | -20 | -13 | -60
CC1Cc2ccccc2N1C(=O)CSc1nc(-c2ccco2)cc(C(F)(F)F)n1 (centres undefined) | 0.65 | 4 | -1 | -5 | -9 | 0 | . | .
COc1ccc(Cl)cc1NC(=O)Cn1c(=O)n2nc(C)nc2c2ccccc21 | -0.29 | 9 | 2 | -8 | 78* | -15 | -6 | -51
Cc1ccc(S(=O)(=O)n2[nH]c(=O)cc2N)cc1 | 1.5 | . | . | . | . | . | . | .
O=c1[nH]cnc2cc(-c3ccccc3)sc12 | 0.36 | 0 | 16 | -3 | 80* | 5 | 73* | -54
CCCCC1OC23CCCCC2C(C#N)(C(=N)O3)C1(C#N)C#N (centres undefined) | -0.96 | 20 | -3 | -3 | -10 | -7 | . | .
SMILES | Cav3 T inh | HIV Rev-RRE inh | FAK inh | EphB4 ephrin blk | PLK1 inh | Plk1 PBD FP | PLK1 inh conf | TR-FRET interf
O=C(Cc1ccccc1)Nc1ccccc1C(=O)O | -0.33 | 5 | 0 | -2 | -3 | -5 | . | .
CCNS(=O)(=O)c1ccc(C)c(-n2cnnn2)c1C | 0.45 | 9 | -1 | 4 | -8 | -11 | . | .
CCOC(=O)CCC(=O)N1CCNC(=O)C1 | 0.76 | . | . | . | . | . | . | .
CCC(C)Sc1nnc(Cc2cc(=O)[nH]c(=O)[nH]2)n1-c1ccc(F)cc1 (centres undefined) | 0.27 | -4 | 0 | -7 | 72* | 16 | -8 | -49
O=C(NCCCN1CCOCC1)c1cc(-c2ccc3c(c2)OCO3)nc2ccccc12 | 0.039 | 0 | -3 | -5 | 72* | 28 | -1 | -51
Cc1cccc(NS(=O)(=O)c2ccc3c(c2)OCCO3)c1 | -0.73 | 6 | 4 | -1 | -27 | -16 | . | .
CCCCOC(=O)CCn1c(=S)oc2ccccc21 | -1.6 | 5 | -4 | 2 | 125* | 13 | -8 | -52
CCCCN1C(N)=NC[C@@H]1CCCCN | -0.063 | . | . | . | . | . | . | .
Cn1nnnc1SCC(=O)Nc1ccc(N2CCOCC2)cc1 | 0.36 | 9 | 0 | 4 | 75* | -13 | -3 | -54
CCCc1nc(SCc2ccccn2)c2c(=O)n(C)c(=O)n(C)c2n1 | -0.41 | 10 | -5 | 0 | -19 | 22 | . | .
Cc1ccc(-c2nc(CS(=O)CC(=O)NCCCN3CC(C)CC(C)C3)c(C)o2)cc1 (centres undefined) | -2.7 | 5 | -2 | -1 | 76* | -6 | -15 | -56
COCCn1c(SCC(=O)Nc2cc(C)on2)nnc1-c1c[nH]c2ccccc12 | -0.21 | 4 | -3 | -3 | 71* | -2 | 0 | -51
Brc1cccc(CN2CCCCCCC2)c1 | -0.19 | -3 | 0 | 4 | -1 | 11 | . | .
Cc1nc(SCc2cccc(Oc3ccccc3)c2)n[nH]1 | -2 | 1 | -1 | 11 | -7 | 14 | . | .
O=C(CCc1ccccc1)N1CCN(CCO)CC1 | 1.2 | 4 | -6 | -2 | 74* | 21 | -10 | -48
COc1ccc(N2CCN(C(=O)COc3ccc4ccccc4c3)CC2)cc1 | -0.14 | -2 | 2 | 0 | -8 | 9 | . | .
COc1ccc(C(=O)n2ccc(C)n2)cc1Br | . | 6 | 0 | 3 | -14 | 19 | . | .
CCc1nc2n[nH]c(N)c2c2c1CSC(C)(C)C2 | 0.71 | 5 | 2 | 2 | 77* | 16 | 72* | -53
O=C(CCCN1C(=O)c2ccccc2C1=O)NC1CCCCCC1 | 0.065 | 6 | -5 | 5 | -7 | -22 | . | .

Source: PubChem
